# BB579 growth dn: chemicals that inhibit yeast BB579 growth in restrictive medium (lifespan-shortening candidates). S. cerevisiae BB579 growth, OD615, 48 h. inhibition, % at 10 µM. hit rate 0.51% among 140,000;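 active means inhibition above a set limit, 3 SD over the mean compound inhibition, cut at about 44% in these data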
#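 System: Saccharomyces cerevisiae DeaD strain BB579, replicative lifespan model yeast. Buffer or medium: restrictive glucose-based CSMM-D medium. Doses: one dose, 10 µM compound with 0.25% DMSO. Timing: 4 h preincubation and 48 h exposure at 30 °C. Detection: turbidity as optical density at 615 nm. Benchmarks: amphotericin B 10 µg/mL, positive.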
# Yeast life ext: extends the lifespan of yeast; inhibition of the nicotinamide effect, % at 10 µM; hit rate 0.68% among 130,000; S. cerevisiae growth with nicotinamide, OD615; deaD strain in restrictive glucose medium; AID 775;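 active means inhibition above a set limit, placed 3 SD over the median of all compounds, cut at about 26% in these data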;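 further: 0% = nicotinamide-treated wells and 100% = cells grown without nicotinamide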
#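 assay system = DeaD-strain S. cerevisiae | buffer or medium = restrictive glucose medium | reagent = 1.5 mM nicotinamide | compound = 10 µM single point, 0.25% DMSO | incubation = 48 h compound exposure at 30 °C, humidified | signal = OD615 measurement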
# RAM inhibit: blocks the yeast RAM network | S. cerevisiae dse1pr::URA3 reporter, 5-FOA growth OD615, 2 d; analog-sensitive cbk1-as2 kinase mutant strain | inhibition, % at 50 µM | hit rate 1.8% among 190,000;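 active means inhibition above a set limit, 3 SD over mean compound inhibition, cut at about 8.4% in these data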;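 further: 0% = DMSO-only wells with no growth and 100% = 10 µM 1-NA-PP1 full growth; inhibition rescues growth on 5-FOA so higher OD means more RAM inhibition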
# Active calls of the source: *; · = no result given. The list is not random: actives were taken first. Their share in the collection is about 2.6%.
SMILES,BB579 growth dn,Yeast life ext,RAM inhibit
Cn1nnnc1SCc1csc(C2C(C#N)=C(N)OC3=C2C(=O)CCC3)c1 (stereo unspecified),·,·,3
Cc1cc(C)c2oc(C(=O)Nc3ccc(S(=O)(=O)N4CCCC(C)C4)cc3)cc(=O)c2c1 (stereo unspecified),-27,-6,9.2*
CC1CCCN(S(=O)(=O)c2ccc(NC(=O)CN3CCN(C)CC3)cc2)C1 (stereo unspecified),-95,-5,1
CC(=O)NC(c1ccccc1)c1cc([N+](=O)[O-])c2cccnc2c1O (stereo unspecified),·,·,2
O=C(NCCc1ccccc1)Nc1ccc2c(c1)OCO2,·,·,-1
COc1ccccc1/C=C(/C(=O)OCC(=O)NCc1ccccc1)c1ccccc1,-36,4,10*
Cc1cc(OC2CCCCC2)nc(-c2ccccc2O)n1,-22,-6,2
CCOc1ccc2[nH]c(=O)c(C(c3nnnn3Cc3ccco3)N3CCN(C)CC3)cc2c1 (stereo unspecified),·,·,0
O=[N+]([O-])c1ccc(NC2CCCC2)cc1,-25,-7,0
CCOc1cc(C(=S)N2CCOCC2)ccc1OS(=O)(=O)c1ccccc1[N+](=O)[O-],-21,0,2
C=CCNC(=S)N/N=C/c1ccc(-c2cc(Cl)ccc2Cl)o1,0,-19,3
Cc1ccc(-c2nnn(CC(=O)N(c3cnc4ccccc4c3)C(C(=O)NC3CCCC3)c3ccncc3)n2)o1 (stereo unspecified),·,·,8.6*
CCOC(=O)N1CCN(C(=O)Cc2ccc(-n3c(=O)[nH]c4ccccc4c3=O)cc2)CC1,2,-11,1
COc1ccc(CNC(=O)CSc2n[nH]c(C)c2[N+](=O)[O-])cc1,-20,-2,3
Cc1ccc(C(c2c(C)n(C)n(-c3ccccc3)c2=O)c2c(C)n(C)n(-c3ccccc3)c2=O)s1,·,·,1
CCC(=O)Nc1cc2[nH]c(=O)cc(C)c2cc1C,·,·,0
Cc1ccc(Oc2cc(C)nc(-c3ccccc3O)n2)cc1,-33,-15,9.4*
CCc1nnc(NC(=O)CSc2nnc(COc3cccc(C)c3)o2)s1,-12,27*,2
Cc1ccc(CNc2nc3ccccc3s2)s1,-38,32*,0
C[C@]12CC[C@@H]3c4ccc(O)cc4CC[C@H]3[C@@H]1CC[C@@H]2OC(=O)CCC(=O)O,-61,57*,2
CCCCC1CCC(/C(N)=N/O)CC1 (stereo unspecified),-24,-11,0
C/C(=N\OCC(=O)NC12CC3CC(CC(C3)C1)C2)c1cc2ccccc2o1,-9,3,5
O=C(CCSc1nc(-c2ccco2)cc(C(F)(F)F)n1)NCCc1ccccc1,-74,-9,9.9*
CCNc1ccc(S(=O)(=O)N(C)C)cc1NCC(=O)Nc1ccc(F)c(Cl)c1,-38,1,4
CC(=O)Nc1ccccc1C(=O)C(=O)Nc1ccc(C(=O)N2CCOCC2)cc1,·,·,1
SMILES,BB579 growth dn,Yeast life ext,RAM inhibit
CCOC(=O)c1cc(C(=O)c2cccs2)n2ccc(C(C)=O)cc12,-40,-8,8.5*
COc1ccc(CCNc2oc(Cc3cccc4ccccc34)nc2C#N)cc1OC,-16,-1,6
CC(C)Sc1nnc(CNC(=O)C23CC4CC(CC(C4)C2)C3)n1C1CCCCC1,-17,-2,-1
COc1cccc(CNC(=O)Cc2ccc(-n3c(=O)[nH]c4ccccc4c3=O)cc2)c1,-28,5,9.0*
CNc1ccc(/C=C/C(=O)c2ccc(C)cc2)cc1[N+](=O)[O-],-14,0,7
CC/C(=C\C1CCCCC1)C(NP(=O)(c1ccccc1)c1ccccc1)c1ccccc1 (stereo unspecified),-24,9,5
COc1ccc(C(=O)CSc2nnc(-c3cc(C)cc(C)c3)o2)cc1,-28,1,10.0*
CCOc1cc(C(=O)CCC(=O)OCC(=O)Nc2ccc(C)c(S(=O)(=O)N(C)C)c2)ccc1O,·,·,4
CCC(=O)NC(c1cccs1)c1cc([N+](=O)[O-])c2cccnc2c1O (stereo unspecified),26,1,3
Cc1ccc(S(=O)(=O)c2cn(CC(=O)Nc3ccccc3)c3ccc(F)cc3c2=O)cc1,-11,5,6
O=C(COC(=O)c1ccccc1Nc1ccccc1)c1ccccc1,-6,-12,9.8*
CCc1ccc(/C=C2\SC(=S)N(CCC(=O)NC3=NCCS3)C2=O)cc1,·,·,9.3*
c1ccc(-c2ccccn2)nc1,-49,6,0
COc1cccc(C(c2sc3nc(C)nn3c2O)N2CCc3ccccc3C2)c1 (stereo unspecified),-20,4,3
CC1CCCC(C)N1C(=O)c1cc(-c2ccc(Cl)c(Cl)c2)on1 (stereo unspecified),-40,-5,11*
O=S(=O)(NCCOc1ccccc1)c1ccc2ccccc2c1,-22,-6,2
Cc1ccc(C(=O)Nc2nc3ccccc3s2)s1,-21,-22,1
C/C(=N\NC(=O)c1ccccn1)c1ccc(C(=O)O)s1,·,·,2
COc1ccc2cc(C#N)c(N3CCN(C(=O)c4ccccc4C)CC3)nc2c1,·,·,8.8*
COc1ccc(CCNc2oc(COc3ccc(Br)cc3)nc2C#N)cc1OC,-63,-2,10.0*
C[C@]12CC[C@@H]3c4ccc(O)cc4CC[C@H]3[C@@H]1C[C@@H](O)[C@@H]2O,-28,3,1
O=C(Nc1cccc(Cl)c1Cl)c1cc(S(=O)(=O)NCCc2ccccc2)ccc1F,-64,8,9.4*
O=c1c2ccccc2sn1-c1ccc(S(=O)(=O)N2CCCC2)cc1,-9,0,4
O=C(CCSc1ccc(Cl)cc1)NC12CC3CC(CC(C3)C1)C2,-44,25,3
O=S(=O)(c1ccc(Cl)cc1)N1CCCC(C(F)(F)F)C1 (stereo unspecified),·,·,6
SMILES,BB579 growth dn,Yeast life ext,RAM inhibit
CN1OC(c2ccccc2)=C(CO)C1c1ccccc1 (stereo unspecified),-34,51*,1
O=C1C(=C(O)c2ccccc2)C(=O)c2ccccc21,-40,42*,-1
CCCn1ncc(CN2CCC(N3CCC(C(=O)N4CCOCC4)CC3)CC2)c1C,·,·,1
CC(C)OCCCNS(=O)(=O)c1ccc2ccccc2c1,-41,108*,-1
Cc1c(C(=O)N/N=C/C(C)C)[nH]c2ccc([N+](=O)[O-])cc12,-36,-4,-1
Oc1c(Br)cc(Cl)cc1C=Nc1ccccc1Br,65*,16,-1
CCOC(=O)c1oc2ccccc2c1CSc1nnc(-c2ccco2)o1,-24,·,3
Cc1nn2cc(-c3cccc(Cl)c3)cnc2c1Br,·,·,0
COc1cc(SC)ccc1C(=O)NCCOc1ccc(C)c(C)c1,-56,-5,2
Cc1cccc(OCc2nnc(SCC(=O)Nc3ncc(C)s3)o2)c1,·,·,0
Cc1ccc(NC(=O)Cn2cc(S(=O)(=O)c3ccc(F)cc3)c(=O)c3cc(F)ccc32)cc1,-24,2,8.5*
